Measurements: ChEMBL document CHEMBL1150569, “Three new furan derivatives and a new fatty acid from a Taiwanese marine sponge Plakortis simplex” (J Nat Prod, 2001)
Converted amounts (≈) assume the structure as drawn.

Assays:
[1] = Cytotoxicity against human KB16 cells; type: functional, cell-based
How it was run: (§1)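 In vitro cytotoxicity against human tumor cells: COLO-250 colon carcinoma cells and KB-16 nasopharyngeal carcinoma cells. Activity expressed as IC50 in µg/mL.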

[2] = Cytotoxicity against human COLO250 cells; type: functional, cell-based; how it was run: as §1
[3] = Homo sapiens, KB16, read-out: IC50

Structure (SMILES) | IC50 [1, 3] [µg/mL] | IC50 ([2]; Homo sapiens, read-out: IC50) [µg/mL] | IC50 ([1]; kb16) | IC50 [2]
CCCCCCCCCCCCCCCCc1ccc(CC(=O)O)o1 [PLAKORSIN B] | 3.43 (≈ 9.78 µM) | 0.28 (≈ 0.799 µM) |  | 
COC(=O)/C=C\C=C/C(=O)O |  |  | Not Active | Not Active
CCCCCCCCCCCCCCCC[C@@]1(OC)C=C[C@H](CC(=O)OC)OO1 |  |  | Not Active | Not Active
CCCCCCCCCCCCCCCC[C@@]1(OC)C=C[C@@H](CC(=O)OC)OO1 [CHONDRILLIN] | 0.74 (≈ 1.79 µM) |  |  | Not Active
COC(=O)CCC(=O)CC(=O)OC |  |  | Not Active | Not Active
CCCCCCCCCCCCCCCCc1ccc(CC(=O)OC)o1 [PLAKORSIN A] |  |  | Not Active | Not Active
CCCCCCCCCCCCCCCCC(=O)/C=C/C1OC1C(=O)O (stereo not drawn) [PLAKORTIC ACID] |  |  | Not Active | Not Active
CCCCC(CCC=O)CCCCCCCc1ccc(CC(=O)OC)o1 (stereo not drawn) [PLAKORSIN C] |  |  | Not Active | Not Active
COC(=O)C[C@@H]1C=CC(=O)O1 |  |  | Not Active | Not Active
